Measured values from ChEMBL document CHEMBL3526049 (Drug Metab Dispos, 2012).

Columns and labels:
[1] = Tmax in MDR1A knockout Sprague-Dawley rat at 5 mg/kg, po by LC-MS/MS analysis; type: ADME, organism-based; set-up: dose 5 mg/kg, route oral; conditions: in vivo
[2] = Cmax in BCRP knockout Sprague-Dawley rat at 5 mg/kg, po by LC-MS/MS analysis; type: ADME, organism-based; set-up: dose 5 mg/kg, route oral; conditions: in vivo
Summary of the method: (§1)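 Male Sprague-Dawley rats (knockouts age- and weight-matched to wild type), femoral-artery and vein cannulated, recovered ≥2 days. IV/oral crossover: 1 mg/kg IV bolus on day 0, then after a 3-day washout 5 mg/kg oral gavage in 10 ml/kg 50% Cremophor EL in ethanol. Arterial plasma 0–24 h, protein-precipitated, LC-MS/MS (positive ion, 1–5000 ng/ml). Noncompartmental analysis; n=5–9.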

Liver [3] = assay: Drug uptake in MDR1A knockout Sprague-Dawley rat liver at 1 mg/kg, iv; type: ADME, organism-based; set-up: dose 1 mg/kg, route intravenous; conditions: in vivo
Brain = assay: Drug uptake in BCRP knockout Sprague-Dawley rat brain at 1 mg/kg, iv; type: ADME, organism-based; set-up: dose 1 mg/kg, route intravenous; conditions: in vivo
[4] = Drug excretion in bile duct-cannulated MDR1A knockout Sprague-Dawley rat bile at 1 mg/kg, iv up to 24 hrs; type: ADME, organism-based; set-up: dose 1 mg/kg, route intravenous; conditions: read-out: Drug excretion
Summary of the method: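 Male Sprague-Dawley Mdr1a knockout rats with bile duct and femoral cannulas, housed in metabolism cages. […] Urine, bile and feces were collected in total over 0–24 h, and cage wash was taken at 24 h.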

[5] = Cmax in MRP2 knockout Sprague-Dawley rat at 5 mg/kg, po by LC-MS/MS analysis; type: ADME, organism-based; set-up: dose 5 mg/kg, route oral; conditions: in vivo; summary of the method: as §1
[6] = Tmax in MRP2 knockout Sprague-Dawley rat at 5 mg/kg, po by LC-MS/MS analysis; type: ADME, organism-based; set-up: dose 5 mg/kg, route oral; conditions: in vivo; summary of the method: as §1
[7] = Drug excretion in bile duct-cannulated BCRP knockout Sprague-Dawley rat feces at 1 mg/kg, iv up to 24 hrs; type: ADME, organism-based; set-up: dose 1 mg/kg, route intravenous; conditions: faeces, read-out: Drug excretion
Summary of the method: (§2)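 Male Sprague-Dawley rats with bile-duct and femoral cannulation, housed in metabolism cages. Given an IV bolus of 1 mg/kg in 2 ml/kg 50% Cremophor EL in ethanol. Urine, bile and feces collected in toto 0–24 h, with cage wash at 24 h. Amounts quantified by LC-MS/MS and expressed as % of dose; n=6–12.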

[8] = Half life in wild-type Sprague-Dawley rat at 1 mg/kg, iv by LC-MS/MS analysis; type: ADME, organism-based; set-up: dose 1 mg/kg, route intravenous; conditions: in vivo
Summary of the method: (§3)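 Male Sprague-Dawley rats (knockout or wild type matched for age and weight), femoral artery and vein cannulated, at least 2 days recovery. Crossover design: IV bolus 1 mg/kg on day 0 (saline with 0.2 M equivalents HCl), oral gavage 10 mg/kg on day 3 (water with 0.2 M equivalents HCl). Arterial plasma sampled to 24 h (Mdr1a oral arm to 4 h). Analysed by LC-MS/MS and noncompartmental analysis.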

Liver [9] = assay: Drug uptake in BCRP knockout Sprague-Dawley rat liver at 1 mg/kg, iv; type: ADME, organism-based; set-up: dose 1 mg/kg, route intravenous; conditions: in vivo
[10] = Half life in MDR1A knockout Sprague-Dawley rat at 1 mg/kg, iv by LC-MS/MS analysis; type: ADME, organism-based; set-up: dose 1 mg/kg, route intravenous; conditions: in vivo; summary of the method: as §3
[11] = Drug excretion in bile duct-cannulated wild-type Sprague-Dawley rat bile at 1 mg/kg, iv up to 24 hrs; type: ADME, organism-based; set-up: dose 1 mg/kg, route intravenous; conditions: read-out: Drug excretion; summary of the method: as §2
[12] = Tmax in wild-type Sprague-Dawley rat at 5 mg/kg, po by LC-MS/MS analysis; type: ADME, organism-based; set-up: dose 5 mg/kg, route oral; conditions: in vivo; summary of the method: as §1
[13] = AUC (infinity) in BCRP knockout Sprague-Dawley rat at 5 mg/kg, po by LC-MS/MS analysis; type: ADME, organism-based; set-up: time infinity, dose 5 mg/kg, route oral; conditions: plasma; summary of the method: as §1
[14] = Drug excretion in bile duct-cannulated MRP2 knockout Sprague-Dawley rat bile at 1 mg/kg, iv up to 24 hrs; type: ADME, organism-based; set-up: dose 1 mg/kg, route intravenous; conditions: read-out: Drug excretion; summary of the method: as §2
[15] = Half life in MRP2 knockout Sprague-Dawley rat at 5 mg/kg, po by LC-MS/MS analysis; type: ADME, organism-based; set-up: dose 5 mg/kg, route oral; conditions: in vivo; summary of the method: as §1
[16] = AUC (infinity) in wild-type Sprague-Dawley rat at 5 mg/kg, po by LC-MS/MS analysis; type: ADME, organism-based; set-up: time infinity, dose 5 mg/kg, route oral; conditions: plasma; summary of the method: as §1
[17] = Drug excretion in bile duct-cannulated BCRP knockout Sprague-Dawley rat bile at 1 mg/kg, iv up to 24 hrs; type: ADME, organism-based; set-up: dose 1 mg/kg, route intravenous; conditions: read-out: Drug excretion; summary of the method: as §2
[18] = Volume of distribution at steady state in BCRP knockout Sprague-Dawley rat at 1 mg/kg, iv by LC-MS/MS analysis; type: ADME, organism-based; set-up: dose 1 mg/kg, route intravenous; conditions: in vivo, read-out: Vdss; summary of the method: as §3
[19] = Half life in MDR1A knockout Sprague-Dawley rat at 5 mg/kg, po by LC-MS/MS analysis; type: ADME, organism-based; set-up: dose 5 mg/kg, route oral; conditions: in vivo; summary of the method: as §1
[20] = AUC (infinity) in MRP2 knockout Sprague-Dawley rat at 5 mg/kg, po by LC-MS/MS analysis; type: ADME, organism-based; set-up: time infinity, dose 5 mg/kg, route oral; conditions: plasma; summary of the method: as §1
[21] = Half life in wild-type Sprague-Dawley rat at 5 mg/kg, po by LC-MS/MS analysis; type: ADME, organism-based; set-up: dose 5 mg/kg, route oral; conditions: in vivo; summary of the method: as §1
[22] = Tmax in BCRP knockout Sprague-Dawley rat at 5 mg/kg, po by LC-MS/MS analysis; type: ADME, organism-based; set-up: dose 5 mg/kg, route oral; conditions: in vivo; summary of the method: as §1
[23] = Clearance in BCRP knockout Sprague-Dawley rat at 1 mg/kg, iv by LC-MS/MS analysis; conditions: in vivo
[24] = Drug excretion in bile duct-cannulated MDR1A knockout Sprague-Dawley rat feces at 1 mg/kg, iv up to 24 hrs; type: ADME, organism-based; set-up: dose 1 mg/kg, route intravenous; conditions: faeces, read-out: Drug excretion; summary of the method: as §2
[25] = Oral bioavailability in wild-type Sprague-Dawley rat at 5 mg/kg by LC-MS/MS analysis; type: ADME, organism-based; conditions: in vivo; summary of the method: as §1

Tmax [1]: 1.2 h
Cmax [2]: 40 ng/mL
Drug uptake (Liver [3]): Active
Drug uptake (Brain): Active
dose excreted at 24 h [4]: 0%
Cmax [5]: 151 ng/mL
Tmax [6]: 54 min
dose excreted at 24 h [7]: 1%
half-life [8]: 432 min
Drug uptake (Liver [9]): Active
half-life [10]: 732 min
dose excreted at 24 h [11]: 0.5%
Tmax [12]: 48 min
AUC(0-inf) [13]: 113 ng·h/mL
dose excreted at 24 h [14]: 0.2%
half-life [15]: 564 min
AUC(0-inf) [16]: 88 ng·h/mL
dose excreted at 24 h [17]: 0.1%
Vd [18]: 29.1 L/kg
half-life [19]: 600 min
AUC(0-inf) [20]: 622 ng·h/mL
half-life [21]: 264 min
Tmax [22]: 54 min
clearance [23]: 102 mL/min/kg
dose excreted at 24 h [24]: 0.21%
bioavailability [25]: 12%
Structure (SMILES): CC(=O)O[C@H]1C(=O)[C@@]2(C)[C@H]([C@H](OC(=O)c3ccccc3)[C@]3(O)C[C@H](OC(=O)[C@H](O)[C@@H](NC(=O)c4ccccc4)c4ccccc4)C(C)=C1C3(C)C)[C@]1(OC(C)=O)CO[C@@H]1C[C@@H]2O [PACLITAXEL]
